MBD2 inh – inhibitors of human MBD2 binding to methylated oligonucleotide. Q9UBB5. TR-FRET. inhibition, % at 4.4 µM. hit rate 0.31% among 370,000; in the data active means inhibition above about 13%
CSN deneddyl inh – CSN deneddylation inhibition. Purified CSN, SCF-Nedd8-OG deneddylation, fluorescence polarization. inhibition, % at 12.5 µM. hit rate 0.38% among 360,000. AID 651999;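 active means pattern-corrected inhibition above about 35%, with an unprinted fluorescence ratio check between 0.5 and 1.5, limit read from the data, passing the limit was not always enough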
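Schedule: reaction 90 min, room temperature / Assay system: HEK293T-derived human Csn5 enzyme / Input: Csn5 at 0.24 nM final / Measure: inhibition of Csn5 cleavage, % / Control set: substrate-only high control, full reaction low control / Technique: fluorescence polarization of the substrate / Buffer or medium: Tris/NaCl/DTT buffer, pH 7.5 / Reagent: SCFSkp2-Nedd8OG substrate at 10 nM final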
rCAG binder – binds r(CAG) RNA repeats; r(CAG) RNA repeat, TO-PRO-1 dye displacement fluorescence; inhibition, % at 3 µM; hit rate 1.3% among 370,000; AID 651821;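 active means inhibition above the plate cutoff, the mean of all test compounds on that plate plus 3 SD, cut at about 35% in these data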;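 further: higher means more dye released from RNA so lower well fluorescence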
ATG4B inh – inhibitors of human ATG4B cysteine protease; Q9Y4P1; ATG4B cleavage of LC3-PLA2, NBD-HPC fluorescence, 1 h; inhibition, % at 8.33 µM; hit rate 0.51% among 340,000; AID 504462; in the data active means inhibition above about 40%
Target sequence (Q9Y4P1 whole entry, looked up): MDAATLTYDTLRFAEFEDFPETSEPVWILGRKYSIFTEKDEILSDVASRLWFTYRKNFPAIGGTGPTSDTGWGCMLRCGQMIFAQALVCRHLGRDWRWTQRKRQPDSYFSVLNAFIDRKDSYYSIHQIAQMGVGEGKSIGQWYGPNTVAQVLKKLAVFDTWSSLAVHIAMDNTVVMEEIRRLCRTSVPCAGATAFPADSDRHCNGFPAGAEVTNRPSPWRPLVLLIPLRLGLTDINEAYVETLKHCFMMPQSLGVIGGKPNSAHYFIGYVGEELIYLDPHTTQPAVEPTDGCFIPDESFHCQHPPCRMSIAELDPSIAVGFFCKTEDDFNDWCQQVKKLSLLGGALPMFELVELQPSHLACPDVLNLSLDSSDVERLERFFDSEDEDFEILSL
LEDGF integ inh – blocks HIV-1 LEDGF/p75-dependent DNA integration. TR-FRET IN-LEDGF/p75 DNA integration, Eu/Cy5. inhibition, % at 3.7 µM. hit rate 0.64% among 370,000;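 active means inhibition above the screen-wide mean plus 3 SD, cut at about 13% in these data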;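 further: signal is the Cy5 over europium emission ratio at 671 and 618 nm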
UHRF1 MBD2 ctr – blocks human UHRF1 binding to methylated DNA. UHRF1 binding to methylated oligo, TR-FRET. inhibition, % at 4.4 µM. hit rate 0.75% among 370,000. AID 687016; in the data active means inhibition above about 21%;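 further: UHRF1 SRA domain binding a hemimethylated CpG hairpin DNA probe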
IN multimer act – counter-screen for LEDGF/p75 integration inhibitors: HIV-1 integrase multimerization activators | shares compounds with LEDGF integ inh | activation, % at 7.7 µM | TR-FRET HIV-1 integrase multimerization, biochemical | AID 1053131 | hit rate 17% among 2,000; in the data active means activation above about 8.9%
TRFRET interf – counter-screen for LEDGF/p75 integration inhibitors: TR-FRET optical interference. inhibition, % at 7.7 µM. TR-FRET optical interference counterscreen, HIV-1 IN multimerization. 2,000 tested, under 10 active. shares compounds with LEDGF integ inh;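 active means inhibition above the mean over all tested compounds plus 3 SD, which no compound reached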
LEDGF integ conf – confirmation of HIV-1 LEDGF/p75-dependent integration inhibitors; shares compounds with LEDGF integ inh; hit rate 36% among 2,000; inhibition, % at 3.7 µM; TR-FRET LEDGF/p75-dependent HIV-1 integration, biochemical; in the data active means inhibition above about 14%
A number is an active result; n = inactive; x = not tested or not shown. Sampled rows, rich in hits. Any-hit rate of the full collection: about 3.1%.

SMILES	MBD2 inh	CSN deneddyl inh	rCAG binder	ATG4B inh	LEDGF integ inh	UHRF1 MBD2 ctr	IN multimer act	TRFRET interf	LEDGF integ conf
C=CCN1[C@H](CO)[C@H](c2ccccc2)[C@@H]1C#N	n	x	n	x	n	n	x	x	x
COCCCNC(=O)C[C@@H]1C(=O)N2CCCC3=C2[C@@]1(C(=O)OC)CCCC3	n	x	n	x	n	n	x	x	x
COc1cc(OC)c(C(=O)O/N=C(\N)c2cccc(C)c2)cc1OC	n	n	n	n	17	n	n	n	n
COc1ccc(/C=C2\CC3(OC(=O)c4ccc(F)cc4)CCCN2C3)cc1 (stereo unspecified)	n	x	n	x	n	n	x	x	x
Cn1c(=O)c2c(-c3ccccc3)n(-c3ccc(N)cc3)cc2n(C)c1=O	n	n	n	x	40.0	n	n	n	n
CCCNC(=O)C[C@H]1CC[C@H]2[C@@H](COc3ccc(NC(=O)c4cncs4)cc3C(=O)N2C)O1	n	x	n	x	n	n	x	x	x
CC1(C)Cc2c(sc3nc(SCC(=O)O)nc(N)c23)CO1	n	n	n	n	n	n	x	x	x
COc1cccc(/C=C2\CC3(OC(=O)c4ccco4)CCCN2C3)c1 (stereo unspecified)	n	x	n	x	n	n	x	x	x
CCOC(=O)C(=O)N/N=C(/c1ccccc1)c1ccc(OC)cc1	n	n	n	n	n	n	x	x	x
CCN(c1ccc(OC)cc1)S(=O)(=O)c1nnc(NC(=O)c2ccco2)s1	n	n	n	n	n	n	x	x	x
Oc1ccc(/C=N/N=C(c2ccccc2)c2ccccc2)c(O)c1O	n	n	n	n	41	n	21	n	84
O=C(CCl)Nc1ccc(S(=O)(=O)NC2=NCCCCC2)cc1	n	n	n	n	17.2	n	n	n	n
C=CCN1C(=O)[C@@H](CC(=O)NCCc2ccccc2OC)[C@]2(C(=O)OC)CCCCC=C12	n	x	n	x	n	n	x	x	x
O=C(O)/C(=C\c1ccco1)NC(=O)c1cccc2ccccc12	n	n	n	n	29	21	n	n	n
CC1(C(=O)NS(=O)(=O)c2ccccc2Cl)CCN1C(=O)C1(c2ccccc2)CCCC1 (stereo unspecified)	n	n	n	x	n	n	x	x	x
CN(C)c1ccc(/C=C2\SC(=S)N(Nc3ncc(C(F)(F)F)cc3Cl)C2=O)cc1	n	n	n	n	n	n	x	x	x
O=C(c1cnc(Cc2c[nH]c3ccccc23)c(I)c1)N1CCCCC1	n	n	n	x	n	n	x	x	x
Cc1nn(-c2ccccc2)c2sc(C(=O)NC3CCCC3)cc12	n	x	n	x	n	n	x	x	x
COc1ccc(CN2C(=O)CCCC2(C)c2nnnn2-c2c(C)cccc2C)cc1OC (stereo unspecified)	n	x	n	x	n	n	x	x	x
Cc1ccc(CN2C(=O)C(CC(C)C)Nc3ncnc(N4CCN(c5ccccn5)CC4)c32)cc1 (stereo unspecified)	n	n	n	n	91	n	n	n	n
C=CCn1c(NC(=O)c2ccccc2)nc2ccccc21	n	n	n	n	14.6	71.6	n	n	13.8
O=S(=O)(Nc1ccc(Cc2ccncc2)cc1)N1CCCC1	n	n	n	n	24.9	n	n	n	n
CCC/C(C(=O)NCCO)=C1/c2ccccc2C(=O)N1c1ccccc1	n	n	n	n	18	n	n	n	n
Cc1ccc(Cc2c(-c3ccc(F)cc3)nc3c(Cl)cc(C(F)(F)F)cn23)cc1	n	n	n	x	n	n	x	x	x
CCCc1cc(-c2n[nH]c(C)c2-c2ccc(C(=O)OCC)o2)c(O)cc1O	n	n	n	n	n	n	x	x	x
SMILES	MBD2 inh	CSN deneddyl inh	rCAG binder	ATG4B inh	LEDGF integ inh	UHRF1 MBD2 ctr	IN multimer act	TRFRET interf	LEDGF integ conf
CC1(C)CC(=O)C(C=Nc2ccc(N)cc2)=C(O)C1	n	n	n	n	35.7	n	n	n	n
CCOC(=O)c1cnc(SCC(=O)NNC(=O)c2ccco2)nc1N	n	n	n	n	72.3	n	n	n	n
C=CCN(CC=C)C(=S)NC(=O)c1ccc(C)c(Br)c1	n	n	n	n	25	n	n	n	33
COc1cccc(/C=N\N2CCN(c3ccc(C)cc3)CC2)c1O	n	x	n	x	n	n	x	x	x
COC(=O)[C@]12C[C@H](CC(=O)NCc3ccc(OC)c(OC)c3)C(=O)N(Cc3ccc(Cl)cc3Cl)C1=C[C@H](C(C)(C)C)O[C@@H]2C	n	x	n	x	n	n	x	x	x
COc1ccc(O)c(-c2cc(-c3ccccc3Cl)[nH]n2)c1	n	n	n	n	n	n	x	x	x
O=S(=O)(Nc1ccc(S(=O)(=O)N2CCCCCC2)cc1)c1cccs1	n	n	n	n	n	n	x	x	x
C/C=C(\C)CN1CCCC(CO)(Cc2ccccc2)C1 (stereo unspecified)	n	n	n	n	14.3	n	n	n	n
COc1ccc(-c2c(-c3cc(OC)cc(OC)c3)n(C)c3ccc(-c4ccc(OC)nc4)cc23)cc1	n	n	n	n	18.5	n	n	n	n
Cn1ccc2c(N(Cc3ccccc3)Cc3ccccc3)cc3c(c21)C1CCC3O1 (stereo unspecified)	n	84.4	n	x	19.7	n	n	n	n
CCc1nnc(NC(=O)CN2CCN(Cc3ccccc3C)CC2)s1	n	n	n	n	n	n	x	x	x
COc1ccc(-n2c(SCC(=O)N/N=C(/C)c3cccc(O)c3)nc3ccccc3c2=O)cc1	n	x	n	x	n	n	x	x	x
Oc1cc(NCCN2CCOCC2)cc2cccnc12	n	n	n	n	36.9	n	n	n	42.4
COc1ccc(/C=C/C(=O)N2CCCc3ccccc32)cc1	n	n	n	n	21.1	n	9.5	n	19.1
C/C(C=NNC(=O)CSc1nnc(-c2ccc(Cl)cc2)n1-c1ccccc1)=C\c1ccccc1	n	x	n	x	n	n	x	x	x
O=C(NC1=C(NC2CCS(=O)(=O)C2)C(=O)c2ccccc2C1=O)c1ccccc1 (stereo unspecified)	n	n	n	n	24.8	n	n	n	41.5
COC(=O)c1cccc(NC(=O)Cn2nnc3ccccc32)c1	n	n	n	n	19.2	n	n	n	n
Cc1nn(C)c(C)c1/C=N/NC(=O)CCn1cc([N+](=O)[O-])cn1	n	n	n	n	14.9	n	n	n	n
Cc1ccc2nsnc2c1NC(=O)c1sc2ccccc2c1Cl	n	n	n	n	25	n	n	n	n
CCn1c(Cc2cccs2)nnc1SCC(=O)Nc1ccc(Cl)cc1C	n	x	n	x	n	n	x	x	x
O=C(O)/C(=C/c1ccco1)NC(=O)c1ccccc1	n	n	n	n	27	n	n	n	n
COc1ccccc1/C=c1\sc2nc(-c3ccccc3OC)nn2c1=O	n	n	n	n	n	n	x	x	x
O=C(CCC1CCCCC1)Nc1nccs1	n	n	n	n	21	n	n	n	n

Bioassay records (PubChem BioAssay)
